Test results taken from PMC6120731 (ACS Omega, 2018).

Key:
plasma stability study = assay type: in vitro ADME; conditions: 37 °C, 1 mg/mL
Procedure, shortened: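 Test compound added to preheated human plasma (37 °C) at a final 1 mg/mL. Aliquots taken at 0, 15, 30 and 60 min, quenched with acetonitrile, vortexed and centrifuged 5 min. Supernatants analysed by LC-HRMS/MS (negative ESI, C18 column, acetonitrile/isopropanol–water gradient with 0.01% formic acid). Each sample run in triplicate. Percent remaining relative to initial concentration plotted against time.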

[1] = target: T1, human recombinant GIVA cPLA2 (Homo sapiens, UniProt P47712); assay type: biochemical
T1 sequence (P47712 1-749): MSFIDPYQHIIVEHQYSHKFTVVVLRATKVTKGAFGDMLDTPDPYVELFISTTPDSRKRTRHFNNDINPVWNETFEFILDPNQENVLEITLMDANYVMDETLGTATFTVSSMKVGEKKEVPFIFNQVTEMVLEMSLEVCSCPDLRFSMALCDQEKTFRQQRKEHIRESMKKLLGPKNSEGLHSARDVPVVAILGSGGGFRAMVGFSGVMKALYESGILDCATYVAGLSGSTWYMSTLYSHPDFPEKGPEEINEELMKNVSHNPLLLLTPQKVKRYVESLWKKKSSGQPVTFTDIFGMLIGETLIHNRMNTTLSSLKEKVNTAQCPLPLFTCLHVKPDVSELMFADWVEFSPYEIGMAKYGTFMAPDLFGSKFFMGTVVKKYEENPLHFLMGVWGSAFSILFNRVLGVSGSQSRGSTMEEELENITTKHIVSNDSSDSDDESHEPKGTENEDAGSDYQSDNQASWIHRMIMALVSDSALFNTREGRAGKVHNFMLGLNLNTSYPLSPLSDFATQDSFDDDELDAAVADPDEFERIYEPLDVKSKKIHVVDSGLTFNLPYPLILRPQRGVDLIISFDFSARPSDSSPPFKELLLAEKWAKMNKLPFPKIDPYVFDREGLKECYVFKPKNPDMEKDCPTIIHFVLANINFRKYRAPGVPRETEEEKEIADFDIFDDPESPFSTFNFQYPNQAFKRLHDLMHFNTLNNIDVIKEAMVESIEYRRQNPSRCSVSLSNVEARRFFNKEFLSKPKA

5-((6-(4-Butoxyphenyl)-2-fluorohexanoyl)oxy)pentanoic Acid [Compound 27a]
percent parent compound remaining after 1 h (plasma stability study; human plasma, 1 h): ~100% | inhibition of GIVA cPLA2 (in words) [1]: abolished the inhibitory potency

5-((6-(4-Butoxyphenyl)hexanoyl)oxy)pentanoic Acid [Compound 27b]
inhibition of GIVA cPLA2 (in words) [1]: no inhibition

CCCCOc1ccc(CCCCC(=O)C(=O)OCCCCC(=O)O)cc1 [Compound 25a, 5-((6-(4-Butoxyphenyl)-2-oxohexanoyl)oxy)pentanoic Acid]
parent compound in human plasma after 30 min (plasma stability study): not detectable | times less potent than 25b against GIVA cPLA2 [1]: 3 times

CCCCCCOc1ccc(CCCCC(=O)C(=O)OCCCCC(=O)O)cc1 [Compound 25b, 5-((6-(4-(Hexyloxy)phenyl)-2-oxohexanoyl)oxy)pentanoic Acid]
parent compound in human plasma after 30 min (plasma stability study): not detectable | selectivity for GIVA cPLA2 over GVIA iPLA2 [1]: at least 500 fold | times more potent than 6 against GIVA cPLA2 [1]: 4 times

CCCCOc1ccc(CCCCC(=O)C(=O)O)cc1 [Compound 29, 6-(4-Butoxyphenyl)-2-oxohexanoic Acid]
inhibition of GIVA cPLA2 (in words) [1]: very weak inhibition
